Laboratory results taken from ChEMBL document CHEMBL2311260, “Dual action spirobicycloimidazolidine-2,4-diones: antidiabetic agents and inhibitors of aldose reductase-an enzyme involved in diabetic complications” (Bioorg Med Chem Lett, 2013).

Legend:
Bos taurus = organism: Bos taurus; assay: Inhibition of calf ALR1 at 0.6 mM
Method in brief: (§1)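 ALR1 (aldehyde reductase) partially purified from calf kidney. Values are IC50 ± SEM in µM, or percent inhibition at 0.6 mM. Valproic acid served as positive control to validate the assay.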

[1] = Inhibition of calf ALR2; parameters: species or system Bos taurus
Method in brief: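 Partially purified ALR2 extracted from calf eye. D,L-glyceraldehyde was the substrate with NADPH as cofactor, and sulindac served as reference. IC50 values are given ± SEM from n = 3. Kinetics were also run with inhibitor at 20 µM, varying substrate or NADPH for Km and inhibition type.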

Rattus norvegicus [2] = organism: Rattus norvegicus; assay: Antidiabetic activity in albino rat diabetic model assessed as plasma glucose level measured after 4 hrs (reference value: 291 +/- 6.40 mg/dl); type: functional
Rattus norvegicus [3] = organism: Rattus norvegicus; assay: Antidiabetic activity in albino rat diabetic model assessed as plasma glucose level measured after 7 hrs (reference value: 280 +/- 6.51 mg/dl); type: functional
Rattus norvegicus [4] = organism: Rattus norvegicus; assay: Antidiabetic activity in albino rat diabetic model assessed as plasma glucose level measured after 2 hrs (reference value: 251 +/- 2.91 mg/dl); type: functional
Rattus norvegicus [5] = organism: Rattus norvegicus; assay: Antidiabetic activity in albino rat diabetic model assessed as plasma glucose level measured after 1 hr (reference value: 274 +/- 4.73 mg/dl); type: functional
Rattus norvegicus [6] = organism: Rattus norvegicus; assay: Antidiabetic activity in albino rat diabetic model assessed as plasma glucose level measured after 6 hrs (reference value: 285 +/- 8.66 mg/dl); type: functional
Rattus norvegicus [7] = organism: Rattus norvegicus; assay: Antidiabetic activity in albino rat diabetic model assessed as plasma glucose level measured after 5 hrs (reference value: 275 +/- 3.53 mg/dl); type: functional
Rattus norvegicus [8] = organism: Rattus norvegicus; assay: Antidiabetic activity in albino rat diabetic model assessed as plasma glucose level measured after 3 hrs (reference value: 263 +/- 10.67 mg/dl); type: functional
[9] = Inhibition of calf ALR1; parameters: species or system Bos taurus; method in brief: as §1

Structure (SMILES)	inhibition (Bos taurus)	IC50 [1]	IC50 [9]	Activity (Rattus norvegicus [2])	Activity (Rattus norvegicus [3])	Activity (Rattus norvegicus [4])	Activity (Rattus norvegicus [5])	Activity (Rattus norvegicus [6])	Activity (Rattus norvegicus [7])	Activity (Rattus norvegicus [8])
O=C1NC2(CC3CCC2C3)C(=O)N1S(=O)(=O)c1ccc(Br)cc1 (stereo unspecified)	43.2%	15.4 µM		353 mg/dL	245 mg/dL	273 mg/dL	289 mg/dL	337 mg/dL	352 mg/dL	357 mg/dL
O=C1NC2(CC3CCC2C3)C(=O)N1S(=O)(=O)c1ccc2ccccc2c1 (stereo unspecified)	36.8%	3.8 µM		471 mg/dL	430 mg/dL	389 mg/dL	210 mg/dL	414 mg/dL	401 mg/dL	393 mg/dL
COc1ccc(S(=O)(=O)N2C(=O)NC3(CC4CCC3C4)C2=O)cc1 (stereo unspecified)		4.4 µM	40.2 µM	570 mg/dL	620 mg/dL	353 mg/dL	413 mg/dL	600 mg/dL	565 mg/dL	544 mg/dL
CC1=C(CC(=O)O)c2cc(F)ccc2/C1=C\c1ccc([S+](C)[O-])cc1 (stereo unspecified) [SULINDAC]		0.293 µM								
COc1ccc(Cl)cc1C(=O)NCCc1ccc(S(=O)(=O)NC(=O)NC2CCCCC2)cc1 [GLYBURIDE]				239 mg/dL	150 mg/dL	289 mg/dL	350 mg/dL	170 mg/dL	220 mg/dL	250 mg/dL

Further lines, with some results ahead:

inhibition (Bos taurus)	IC50 [1]	IC50 [9]	Structure (SMILES)	Activity (Rattus norvegicus [2])	Activity (Rattus norvegicus [3])	Activity (Rattus norvegicus [4])	Activity (Rattus norvegicus [5])	Activity (Rattus norvegicus [6])	Activity (Rattus norvegicus [7])	Activity (Rattus norvegicus [8])
41.6%	4.5 µM		O=C1c2ccccc2C(=O)c2cc(S(=O)(=O)N3C(=O)NC4(CC5CCC4C5)C3=O)ccc21 (stereo unspecified)	281 mg/dL	86 mg/dL	399 mg/dL	460 mg/dL	99 mg/dL	187 mg/dL	338 mg/dL
	13.1 µM	44.8 µM	O=C1NC2(CC3CCC2C3)C(=O)N1S(=O)(=O)c1ccc([N+](=O)[O-])cc1 (stereo unspecified)	421 mg/dL	542 mg/dL	429 mg/dL	399 mg/dL	502 mg/dL	349 mg/dL	482 mg/dL
	1.8 µM	117 µM	Cc1ccc(S(=O)(=O)N2C(=O)NC3(CC4CCC3C4)C2=O)cc1 (stereo unspecified)	225 mg/dL	114 mg/dL	421 mg/dL	506 mg/dL	128 mg/dL	163 mg/dL	305 mg/dL
	5.59 µM	61.1 µM	O=C1NC2(CC3CCC2C3)C(=O)N1S(=O)(=O)c1ccc(Cl)cc1 (stereo unspecified)	280 mg/dL	128 mg/dL	287 mg/dL	392 mg/dL	143 mg/dL	215 mg/dL	283 mg/dL
